Measured values: ChEMBL document CHEMBL2086316, “Synthesis and structure-activity relationships of pyrazolo[1,5-a]pyridine derivatives: potent and orally active antagonists of corticotropin-releasing factor 1 receptor” (J Med Chem, 2012)

Tested on: not listed separately
Assay: AUC in CD1 (ICR) mouse at 10 mg/kg, po
Type: ADME, organism-based
Parameters: dose 10 mg/kg, route oral
Settings: plasma
Procedure, shortened: (§1)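 Male fasted CD1 (ICR) mice dosed i.v. 3 mg/kg or p.o. 10 mg/kg (10 mL/kg each). Vehicle was DMSO/5% glucose with 1/250 volume 5 mol/L HCl (1:19 i.v., 1:9 p.o.). Vena cava blood was drawn at 0.083 (i.v. only), 0.25, 0.5, 1, 2, 4, 6, 8 and 24 h, n = 4 per time point. Plasma was extracted and assayed by reversed-phase HPLC with fluorescence detection. Values are the mean of four animals.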

AUC [ng·h/mL] | Compound
870 | CCc1nn2c(-c3c(OC)cc(COC)cc3OC)cccc2c1N(CC1CCOCC1)CC1CC1.Cc1ccc(S(=O)(=O)O)cc1

Tested on: not listed separately
Assay: Oral bioavailability in CD1 (ICR) mouse at 10 mg/kg
Type: ADME, organism-based
Settings: in vivo
Procedure, shortened: as §1

bioavailability [%] | Compound
31 | CCc1nn2c(-c3c(OC)cc(COC)cc3OC)cccc2c1N(CC1CCOCC1)CC1CC1.Cc1ccc(S(=O)(=O)O)cc1

Tested on: not listed separately
Assay: Volume of distribution at steady state in CD1 (ICR) mouse 3 mg/kg, iv
Type: ADME, organism-based
Parameters: dose 3 mg/kg, route intravenous
Settings: in vivo, read-out: Vdss
Procedure, shortened: as §1

Vd [L/kg] | Compound
3.74 | CCc1nn2c(-c3c(OC)cc(COC)cc3OC)cccc2c1N(CC1CCOCC1)CC1CC1.Cc1ccc(S(=O)(=O)O)cc1

Tested on: Liver microsomes
Assay: Intrinsic clearance in human liver microsomes after 15 mins
Type: ADME, Microsome
Settings: not given
Procedure, shortened: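 Compound at 0.3 μmol/L (0.03% DMSO final) was incubated with pooled human liver microsomes (0.1 mg/mL protein) and an NADPH-generating system at 37 °C for 0 and 15 min. Reactions were quenched with acetonitrile/methanol containing internal standard. Parent depletion was measured by LC/MS/MS. Values are the mean of six measurements.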

Compound | CLint [mL/min/mg]
CCc1nn2c(-c3c(C)cc(C)cc3OC)cccc2c1N(CC1CC1)CC1CC1 | 1.12
CCc1nn2c(-c3c(C)cc(C)cc3OC)cccc2c1N(CCOC)CC1CC1 | 1.69
CCc1nn2c(-c3c(C)cc(C)cc3OC)cccc2c1N(CCCF)CC1CC1 | 1.41
CCc1nn2c(-c3c(C)cc(C)cc3OC)cccc2c1N(CC1CC1)CC1CCOC1 (centres undefined) | 1.35
CCc1nn2c(-c3c(C)cc(C)cc3OC)cccc2c1N(CC1CC1)CC1CCCO1 (centres undefined) | 1.23
CCc1nn2c(-c3c(COC)cc(OC)cc3OC)cccc2c1N(CC1CCOCC1)CC1CC1 | 0.53
CCCN(CC1CCOCC1)c1c(CC)nn2c(-c3c(OC)cc(C)cc3OC)cccc12 | 0.89
CCCN(CC1CCOCC1)c1c(CC)nn2c(-c3c(OC)cc(COC)cc3OC)cccc12 | 0.7
COCc1cc(OC)c(-c2cccc3c(N(CC4CCOCC4)CC4CC4)c(OC)nn23)c(OC)c1 | 0.76
COCc1cc(OC)c(-c2cccc3c(N(CC4CCOCC4)CC4CC4)c(SC)nn23)c(OC)c1 | 0.34
COCc1cc(OC)c(-c2cccc3c(N(CC4CCOCC4)CC4CC4)c(C)nn23)c(OC)c1 | 0.11
COCc1cc(OC)c(-c2cccc3c(N(CC4CCOCC4)CC4CC4)c(C#N)nn23)c(OC)c1 | 1.1
COc1cc(C)cc(OC)c1-c1cccc2c(N(CC3CCOCC3)CC3CC3)c(OC)nn12 | 0.57

The next lines start with the values.

CLint [mL/min/mg] | Compound
0.45 | CCc1nn2c(-c3c(C)cc(C)cc3OC)cccc2c1N(CC1CCOCC1)CC1CC1
0.44 | CCc1nn2c(-c3c(OC)cc(C)cc3OC)cccc2c1N(CC1CCOCC1)CC1CC1
0.45 | CCc1nn2c(-c3c(C)cc(OC)cc3OC)cccc2c1N(CC1CCOCC1)CC1CC1
0.45 | CCc1nn2c(-c3c(OC)cc(OC)cc3OC)cccc2c1N(CC1CCOCC1)CC1CC1
0.6 | CCc1nn2c(-c3cc(OC)c(OC)cc3OC)cccc2c1N(CC1CCOCC1)CC1CC1
0.3 | CCc1nn2c(-c3c(OC)cc(COC)cc3OC)cccc2c1N(CC1CCOCC1)CC1CC1
0.52 | CCOCc1cc(OC)c(-c2cccc3c(N(CC4CCOCC4)CC4CC4)c(CC)nn23)c(OC)c1
0.74 | CCc1nn2c(-c3c(OC)cccc3OC)cccc2c1N(CC1CCOCC1)CC1CC1

Tested on: not listed separately
Assay: Tmax in CD1 (ICR) mouse 10 mg/kg, po
Type: ADME, organism-based
Parameters: dose 10 mg/kg, route oral
Settings: in vivo
Procedure, shortened: as §1

Tmax [min] | Compound
15 | CCc1nn2c(-c3c(OC)cc(COC)cc3OC)cccc2c1N(CC1CCOCC1)CC1CC1.Cc1ccc(S(=O)(=O)O)cc1

Tested on: not listed separately
Assay: Cmax in CD1 (ICR) mouse at 10 mg/kg, po
Type: ADME, organism-based
Parameters: dose 10 mg/kg, route oral
Settings: in vivo
Procedure, shortened: as §1

Cmax [ng/mL] | Compound
320 | CCc1nn2c(-c3c(OC)cc(COC)cc3OC)cccc2c1N(CC1CCOCC1)CC1CC1.Cc1ccc(S(=O)(=O)O)cc1

Tested on: not listed separately
Assay: Clearance in CD1 (ICR) mouse at 3 mg/kg, iv
Type: ADME, organism-based
Parameters: dose 3 mg/kg, route intravenous
Settings: in vivo
Procedure, shortened: as §1

clearance [mL/min/kg] | Compound
43.3 | CCc1nn2c(-c3c(OC)cc(COC)cc3OC)cccc2c1N(CC1CCOCC1)CC1CC1.Cc1ccc(S(=O)(=O)O)cc1

Tested on: not listed separately
Assay: AUC in CD1 (ICR) mouse at 3 mg/kg, iv
Type: ADME, organism-based
Parameters: dose 3 mg/kg, route intravenous
Settings: plasma
Procedure, shortened: as §1

AUC [ng·h/mL] | Compound
850 | CCc1nn2c(-c3c(OC)cc(COC)cc3OC)cccc2c1N(CC1CCOCC1)CC1CC1.Cc1ccc(S(=O)(=O)O)cc1

Tested on: not listed separately
Assay: Terminal half life in CD1 (ICR) mouse at 3 mg/kg, iv
Type: ADME, organism-based
Parameters: dose 3 mg/kg, route intravenous
Settings: in vivo, read-out: beta t1/2 (converted)
Procedure, shortened: as §1

half-life [min] | Compound
132 | CCc1nn2c(-c3c(OC)cc(COC)cc3OC)cccc2c1N(CC1CCOCC1)CC1CC1.Cc1ccc(S(=O)(=O)O)cc1
